High-throughput results deposited in PubChem by several laboratories.
Compounds with a hit are over-represented: about 1.1% of the library has one in this group of screens.
NR2E3 ag-1 – NR2E3 (human) agonism; GST-NR2E3/biotin-RetCOR TR-FRET, 1536-well; inhibition of corepressor binding, % at 4.78 µM; 320,000 compounds, 0.12% hits; AID 2300;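 active = percent inhibition above the cutoff of mean plus 3 SD of all tested compounds, set per screening campaign, cut at about 20% in these data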;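 note: 0% = DMSO wells and 100% = biotin wells as full block of FRET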
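System: GST-tagged NR2E3 plus biotinylated RetCOR corepressor; Buffer or medium: pH 7.5 Tris-based buffer; Probe or stimulus: RetCOR corepressor, biotinylated, 7 nM; Doses: compound at 4.8 µM, single dose; Schedule: 5 h incubation at 4 °C; Technique: time-resolved FRET; Evaluation: percent inhibition of TR-FRET ratio; Replication: one well per compound, singlicate testing.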
NR2E3 ag-2 – agonists of human NR2E3 nuclear receptor; Q9Y5X4; inhibition of corepressor binding, % at 3.98 µM; CHO-S Gal4-NCOR/VP16-NR2E3 two-hybrid, luciferase; 360,000 compounds, 0.35% hits; AID 602229;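 active = inhibition above the mean of all tested compounds plus 3 SD, cut at about 70% in these data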;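 note: 0% = DMSO with NR2E3 transfected cells and 100% = cells lacking NR2E3 construct; higher means lower luciferase signal from less NR2E3 corepressor binding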
DAGLB inh – diacylglycerol lipase beta (human) inhibition; Q8NCG7; 340,000 compounds, 0.059% hits; inhibition, % at 5.17 µM; HEK293T DAGLB membrane lysate, EnzChek fluorogenic substrate; AID 504411; in the data active = inhibition above about 34%;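 note: 0% = enzyme with vehicle and 100% = wells lacking enzyme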
Target sequence (Q8NCG7 whole entry, looked up): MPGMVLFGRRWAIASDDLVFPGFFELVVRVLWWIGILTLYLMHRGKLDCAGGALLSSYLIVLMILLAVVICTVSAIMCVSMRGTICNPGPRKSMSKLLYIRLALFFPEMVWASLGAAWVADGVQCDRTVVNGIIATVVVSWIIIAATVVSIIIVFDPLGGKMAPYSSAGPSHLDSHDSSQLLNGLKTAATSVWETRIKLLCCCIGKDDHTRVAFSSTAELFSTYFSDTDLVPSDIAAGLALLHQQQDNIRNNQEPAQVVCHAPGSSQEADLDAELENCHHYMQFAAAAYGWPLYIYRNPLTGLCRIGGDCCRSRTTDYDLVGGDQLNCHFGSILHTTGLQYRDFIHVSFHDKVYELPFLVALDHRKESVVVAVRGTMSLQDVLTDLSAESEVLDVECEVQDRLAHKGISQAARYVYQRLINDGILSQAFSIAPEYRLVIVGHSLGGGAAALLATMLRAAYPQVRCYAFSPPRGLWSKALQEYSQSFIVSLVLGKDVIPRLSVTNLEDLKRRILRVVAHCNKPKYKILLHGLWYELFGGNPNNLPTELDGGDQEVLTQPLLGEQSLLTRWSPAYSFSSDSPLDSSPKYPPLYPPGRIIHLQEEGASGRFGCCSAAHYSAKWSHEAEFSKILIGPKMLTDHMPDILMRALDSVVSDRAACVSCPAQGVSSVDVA
Vif imaging – HIV Vif inhibition; HEK293T cells, Vif self-association by quenched fluorescence, imaging, 24 h; inhibition, % at 7.49 µM; 340,000 compounds, 0.35% hits; in the data active = inhibition above about 50%, passing the limit was not always enough
MT1-MMP act inh – MT1-MMP (human) activation inhibition | 360,000 compounds, 0.061% hits | P50281 | HT1080 RFP-PRO-GFP cells, GFP/RFP ratio fluorescence, overnight; percent of plate control window, DMSO zero | AID 651647 | GFP/RFP ratio change, % at 20 µM;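 active = GFP/RFP ratio change of at least 30% with cell ATP level not reduced by more than half and red fluorescence within 50% of control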
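Assay system: HT1080 cells carrying an RFP-PRO-GFP reporter | Dosing: Single dose of 20 µM compound, 1% DMSO final | Incubation: Cells overnight before dosing, compound overnight, 37 °C, 5% CO2 | Evaluation: GFP/RFP fluorescence ratio | Control set: DMSO and RFP-L50D-GFP cell wells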
core dimer inh – HCV core protein dimerization inhibition; inhibition, % at 5 µM; 300,000 compounds, 0.33% hits; TR-FRET GST/Flag-core106 dimerization, 1536-well; AID 1899;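 active = inhibition above the mean of all tested compounds plus 3 SD, set per screening campaign, cut at about 45% in these data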
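Material: GST/Flag-tagged HCV core106 proteins. Incubation: 4 h, 22.5 °C incubation. Read-out basis: inhibition (%) from 671 over 617 nm ratio. Measured by: TR-FRET, excitation 340 nm, emission 617 and 671 nm.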
NR2E3 ag confirm – confirmation of human NR2E3 agonists | 2,300 compounds, 51% hits | shares compounds with NR2E3 ag-2 | inhibition, % at 3.98 µM | AID 624378 | CHO-S mammalian two-hybrid NR2E3-NCOR, luciferase luminescence;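 active = average inhibition above a cutoff equal to the mean inhibition of all tested compounds plus one SD, cut at about 70% in these data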;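 note: 0% = DMSO in NR2E3 cells and 100% = DMSO in cells lacking NR2E3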
VP16 counter – counter-screen for NR2E3 agonists: GAL4-VP16 reporter inhibitors. shares compounds with NR2E3 ag-2. CHO-S GAL4-VP16 luciferase reporter, luminescence. inhibition, % at 3.98 µM. 2,300 compounds, 29% hits. AID 624379;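 active = mean inhibition above a cutoff equal to the average over all tested compounds plus one standard deviation, cut at about 70% in these data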;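 note: luciferase from a UAS reporter driven by GAL4-VP16 transactivation; 0% = DMSO with VP16-transfected cells and 100% = DMSO with cells lacking VP16; higher means less reporter light so more repression of VP16 activity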
* = called active by the depositor; · = no result shown.

SMILES | NR2E3 ag-1 | NR2E3 ag-2 | DAGLB inh | Vif imaging | MT1-MMP act inh | core dimer inh | NR2E3 ag confirm | VP16 counter
CCOC(=O)CC1(C)Oc2cc(Cl)ccc2N1S(=O)(=O)c1ccc(C)cc1 (stereo unspecified) | · | · | · | · | 0.1 | · | · | ·
Cc1ccccc1-c1cnc(C(O)c2c(C)ccc3ccccc23)[nH]1 (stereo unspecified) | · | -3.6 | · | 0.6 | -3.3 | · | · | ·
Cc1ccc(NS(=O)(=O)c2cc(Br)cnc2N)c(Cl)c1 | 1.9 | -11.0 | 4.5 | -7.6 | -1.6 | 0.3 | · | ·
O=C(c1cc(-c2ccccc2O)on1)N1CCOCC1 | -2.1 | -88.0 | -0.1 | -5.3 | -1.3 | 3.5 | · | ·
CCc1ccc(C(C(=O)NCc2ccc(OC)cc2)N(CCOC)C(=O)Cc2cccs2)cc1 (stereo unspecified) | 1.9 | 9.1 | -2.1 | -3.5 | -5.7 | 5.7 | · | ·
COc1ccc(/C(C)=N/NC(=O)CNC(=O)/C=C\c2ccccc2OC)c(OC)c1 | -1.7 | -1.0 | 1.9 | -5.5 | -2.9 | 1.4 | · | ·
c1csc(CNc2ncnc3sccc23)c1 | -1.3 | 72.1* | 1.3 | -39.6 | 7.4 | -6.2 | 84.4* | 66.0
Cc1ccccc1Nc1c(-c2ccccn2)nc2ccccn12 | -2.0 | 76.2* | 1.8 | -3.8 | 3.1 | -5.4 | 34.9 | 1.6
O=C(NCc1ccccc1)c1ccc(NC(=O)C2CCC2)cc1 | · | -8.4 | -2.7 | -4.7 | 5.8 | · | · | ·
COC(=O)c1ccc2c(c1)C(=O)/C(=C/c1ccc(C)cc1)O2 | 4.8 | -21.0 | -2.2 | -6.3 | 8.1 | 0.0 | · | ·
Cc1ccc(CC(=O)Nc2ccncc2)cc1 | 1.8 | 50.3 | -2.0 | -11.7 | 1.9 | 1.9 | 66.1 | 49.9
COc1ccccc1NC(=O)CN1CCN(C(=O)C2CCCO2)CC1 (stereo unspecified) | 2.8 | -36.1 | 1.6 | -12.5 | -0.5 | -1.3 | · | ·
O=C1CCCC(=NCc2ccco2)C1 | 3.9 | 10.7 | 0.0 | -3.6 | -3.9 | -3.7 | · | ·
CC(C)NC(=O)C1C(c2ccc(C(F)(F)F)cc2)=Nc2ccccc2N1C(=O)c1cccc(C(F)(F)F)c1 (stereo unspecified) | · | · | · | · | -4.2 | · | · | ·
CC(=O)OC1C(N2CCCCC2)c2c(ccc(/C=C/C(=O)N3CCCCC3)c2O)OC1(C)C (stereo unspecified) | 6.1 | -8.2 | -1.0 | -1.3 | -0.9 | 5.5 | · | ·
Cc1ccc(S(=O)(=O)/N=C(/Nc2cccc3ccccc23)c2ccc(F)cc2)cc1 | 2.2 | 0.6 | -3.8 | -9.1 | -1.3 | 8.0 | · | ·
Cc1ccc(Cn2c(=O)n(-c3ccccc3)c(=O)c3ccc(C(=O)NCc4ccco4)cc32)cc1 | 0.5 | 17.6 | 3.0 | 0.0 | -3.3 | 10.8 | · | ·
CN(C)C(=S)N=c1ssc(=S)n1Cc1cccnc1 | · | 85.6* | -2.7 | 7.0 | -0.5 | · | -24.4 | -24.1
C=CC(=O)NCCCc1cc(C(C)(C)C)c(O)c(C(C)(C)C)c1 | 4.7 | -30.2 | -1.7 | -16.3 | -2.9 | -1.6 | · | ·
CC(C)Cn1c(N)c(C(=O)NCC2CCCO2)c2nc3ccccc3nc21 (stereo unspecified) | 3.7 | 19.2 | -11.2 | -10.0 | -5.4 | -0.9 | · | ·
COc1ccc(NS(=O)(=O)c2ccc(NC(=O)C3CC3)cc2)cc1 | 4.4 | 52.0 | -2.1 | 8.7 | 2.6 | 2.3 | 26.9 | 42.2
Cc1cc(C(=O)COC(=O)c2ccc(O)cc2O)c(C)n1-c1ccccc1 | 0.8 | 24.7 | -5.8 | -2.7 | -9.5 | · | · | ·
Cc1ccn2cc(CNS(=O)(=O)c3ccc4ccccc4c3)nc2c1 | 2.0 | 4.4 | -1.3 | -4.4 | -2.0 | 6.0 | · | ·
COc1cc2cc3c(N)c(C(=O)NCc4ccco4)sc3nc2cc1OC | 1.8 | -7.6 | -0.1 | 7.2 | -2.3 | -36.5 | · | ·
CC(C)Cn1c(N)c(C(=O)COC(=O)COc2cccc(C(F)(F)F)c2)c(=O)n(C)c1=O | 3.5 | -13.6 | -0.6 | · | 1.5 | -11.6 | · | ·
SMILES | NR2E3 ag-1 | NR2E3 ag-2 | DAGLB inh | Vif imaging | MT1-MMP act inh | core dimer inh | NR2E3 ag confirm | VP16 counter
Cc1cccc(N(C(=O)CCC(=O)Nc2ccccn2)C(C(=O)NC(C)C)c2ccc(F)cc2)c1 (stereo unspecified) | 3.7 | 8.8 | 1.1 | -10.9 | -4.8 | 0.1 | · | ·
CC(C)(C)c1ccc(-c2n[nH]c(=S)n2Cc2ccccc2)cc1 | 1.5 | 3.9 | 0.9 | 0.9 | 0.5 | 10.9 | · | ·
c1ccc(-c2nc(N3CCCCCC3)c3ccccc3n2)nc1 | -1.1 | 109.3* | -0.8 | -9.1 | -2.1 | 5.6 | 100.4* | 72.7*
Cc1ccc(S(=O)(=O)NCc2ccc(C(=O)N3CCN(c4ccc([N+](=O)[O-])cc4)CC3)cc2)cc1 | -1.8 | 58.0 | 4.2 | -8.1 | -8.6 | 8.9 | 82.6* | 62.3
CN(CC(=O)Nc1ccc(F)c(F)c1F)C(=O)CCN1C(=O)C2CCCCC2C1=O (stereo unspecified) | 2.9 | -44.0 | -1.0 | 0.4 | -3.0 | · | · | ·
Cc1cccc(NC(=S)N=Nc2c(O)n(CN3CCOCC3)c3ccccc23)c1C | 0.2 | 71.7* | 9.1 | -1.7 | 7.5 | -6.1 | 15.0 | 21.9
CC(NC(=O)Nc1nnc(C(F)(F)F)s1)(C(F)(F)F)C(F)(F)F | -2.9 | 105.8* | -3.4 | -13.1 | -11.0 | -3.0 | 100.2* | 94.0*
Cc1ccc(NS(=O)(=O)c2ccc3c(c2)n(C)c(=O)n3C)cc1 | -4.1 | -2.7 | 2.5 | -3.2 | 6.9 | -1.9 | · | ·
O=C(N/N=C/c1ccc(O)cc1)c1ccc(COc2cc(Cl)ccc2Cl)o1 | 1.7 | 53.7 | 0.1 | · | 0.2 | 14.5 | 41.7 | -16.7
COC(=O)c1cc(Cl)c(NC(=O)c2ccc(C(C)(C)C)cc2)cc1OC | -0.7 | -65.0 | -7.7 | -5.6 | 3.8 | 3.0 | · | ·
COc1cc(CN2C[C@@H](CO)O[C@@H](n3cnc4c(N(C)C)ncnc43)C2)cc(OC)c1OC | · | -18.0 | · | -11.6 | 5.7 | · | · | ·
CCOC(=O)[C@]12CCCC=C1N(CCC1=CCCCC1)C(=O)[C@H](CC(=O)NCC1CCCCC1)C2 | · | · | · | · | -10.3 | · | · | ·
Cc1ccc([C@H]2C(C(=O)O)=CC[C@@H](c3ccc(C(C)C)cc3)N2S(=O)(=O)c2ccc(C)cc2)cc1 | · | 92.2* | 7.3 | · | -3.8 | · | 50.9 | 36.1
Cc1cccc(C)c1NC(=O)Cn1c(=O)c2cccn2c2ccccc21 | 0.8 | -6.9 | 0.1 | -4.7 | 3.6 | 14.4 | · | ·
FC(F)(F)c1cnc(NNC(=S)Nc2ccc(Cl)cc2)c(Cl)c1 | 1.1 | 70.1* | -10.0 | -13.9 | -13.9 | 4.9 | 94.1* | 76.8*
O=C(CCNC(=O)c1ccco1)Nc1ccc(C(F)(F)F)cc1 | 3.2 | 19.0 | -0.4 | -3.3 | 4.1 | 5.3 | · | ·
CC(=O)Oc1c(I)cc(I)cc1C(=O)Nc1ccc(Cl)cc1 | 2.0 | 105.5* | -5.0 | -8.4 | 1.5 | -15.6 | 99.0* | 87.5*
